Screening results: PubChem BioAssay, Johns Hopkins Ion Channel Center
Sampled rows, rich in hits. Any-hit rate of the full collection: about 3.8%.
KCNQ1 inh – inhibitors of human KCNQ1 channel, primary screen, cell-based, thallium flux, high-throughput; Potassium voltage-gated channel subfamily KQT member 1 (Homo sapiens), P51787; CHO-K1 KCNQ1, FluxOR thallium flux fluorescence; stronger effect = higher value; B-score at 10 µM; actives 1.3% (n = 310,000);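 active = compounds whose thallium flux B-score, printed positive for inhibition, exceeds three library SD while starting fluorescence stays within three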;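 note: channel opened by potassium depolarization with thallium stimulus after 20 min compound exposure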
Target sequence (P51787 whole entry, looked up): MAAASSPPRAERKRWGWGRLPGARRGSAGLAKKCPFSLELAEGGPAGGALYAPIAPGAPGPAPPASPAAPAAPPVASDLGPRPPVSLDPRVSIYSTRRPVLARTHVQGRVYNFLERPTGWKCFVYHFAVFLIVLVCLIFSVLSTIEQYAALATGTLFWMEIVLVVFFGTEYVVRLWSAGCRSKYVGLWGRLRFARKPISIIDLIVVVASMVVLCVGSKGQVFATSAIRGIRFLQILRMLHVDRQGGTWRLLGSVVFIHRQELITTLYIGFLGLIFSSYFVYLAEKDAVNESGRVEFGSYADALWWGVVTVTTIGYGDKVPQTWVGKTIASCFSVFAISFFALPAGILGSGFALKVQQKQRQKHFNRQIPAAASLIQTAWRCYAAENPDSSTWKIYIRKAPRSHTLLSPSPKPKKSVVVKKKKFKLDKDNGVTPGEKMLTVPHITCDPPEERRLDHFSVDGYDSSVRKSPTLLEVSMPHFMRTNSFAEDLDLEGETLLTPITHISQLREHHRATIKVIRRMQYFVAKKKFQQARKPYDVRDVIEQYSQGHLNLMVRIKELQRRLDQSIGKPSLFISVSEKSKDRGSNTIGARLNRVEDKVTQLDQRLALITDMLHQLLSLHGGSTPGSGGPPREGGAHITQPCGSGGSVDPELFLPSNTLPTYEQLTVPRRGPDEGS
KCNK3 block – human KCNK3 channel inhibitors, primary screen, CHO cells, FluxOR thallium flux, B-score. Potassium channel subfamily K member 3 (Homo sapiens), O14649. FluxOR fluorescence; stronger effect = lower value. B-score at 10 µM. actives 0.84% (n = 340,000). AID 602410, 2012;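 active = B-score under library mean minus 4 SD, starting fluorescence ratio at most library mean plus 5 SD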;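 note: more negative B-score means stronger inhibition of thallium flux through KCNK3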
hERG protect – hERG rescue from dofetilide block, primary screen, cell-based, CHO-hERG, FluxOR thallium flux, dofetilide IC70; Voltage-gated inwardly rectifying potassium channel KCNH2 (Homo sapiens), Q12809; dofetilide IC70 present; activation (rescue from dofetilide block), less the hit threshold, % at 10 µM; actives 0.51% (n = 310,000); AID 1511, 2009;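 active = activation above the mean of controls blocked by dofetilide plus 5 SD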;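 note: thallium influx through hERG after potassium depolarization seen as dye fluorescence rise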
Kir21 inh – inhibitors of mouse Kir2.1 inward-rectifier potassium channel; Inward rectifier potassium channel 2 (Mus musculus), P35561; HEK293-Kir2.1, FluxOR thallium flux fluorescence; stronger effect = lower value; B-score at 10 µM; actives 0.85% (n = 310,000);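 active = fluorescence ratio B-score at or below minus 3 SD of library scores, with starting-brightness B-score within 2 SD, cut at about -4.2 in these data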;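 note: channel flux triggered by added potassium and thallium sulfate stimulus; B-score of peak minus minimum fluorescence over baseline after thallium stimulus; more negative B-score means stronger Kir2.1 block with less thallium influx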
KCNQ1 act – potentiators or activators of KCNQ1 channel, primary screen, cell-based, thallium flux, high-throughput; CHO-K1 KCNQ1, thallium flux FluxOR fluorescence; stronger effect = higher value; B-score at 10 µM; actives 0.35% (n = 310,000); AID 2648, 2010;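 active = fluorescence ratio B-score, a plate-corrected score, at least three library SD, with initial intensity B-score within 5 SD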
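Material: CHO-K1 cells stably expressing KCNQ1. Medium: assay buffer for compound exposure, DMSO matched across wells. Reagent: K+/Tl+ depolarizing stimulus. Compound dosing: single-concentration screen. Times: 37 °C overnight plating, 90-min dark dye load, 20-min compound pretreatment. Technique: FluxOR Tl+ flux fluorescence.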
KCNK9 inh – KCNK9 potassium channel inhibitors, primary screen, HEK293 cells, thallium flux; Potassium channel subfamily K member 9 (Homo sapiens), Q9NPC2; FluxOR thallium flux fluorescence; stronger effect = lower value; B-score at 10 µM; actives 1.2% (n = 310,000); AID 488922, 2010;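 active = ratio B-score over 3 SD below the library mean, with starting fluorescence within 5 SD of its mean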;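 note: negative B-score means less thallium flux so channel inhibition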
Large screens that a line does not name were inactive.

CC(C)(O)CC[C@@H](O)[C@](C)(O)C1CC[C@@]2(O)C3=CC(=O)[C@]4(O)C[C@@H](O)[C@@H](O)C[C@]4(C)C3CC[C@]12C (stereo not given in full)	none (no result: KCNQ1 inh, hERG protect, Kir21 inh, KCNQ1 act, KCNK9 inh)
Oc1c(N=Nc2ccccn2)ccc2ccccc12	hERG protect 25, KCNQ1 act 29
CCOc1cccc(CN(C)CC2CCCN(CCc3ccc(Cl)cc3)C2)c1O (stereo not given)	Kir21 inh -7.33
COC(=O)c1ccc(C(=O)NC(=S)Nc2nc3c(s2)CCCC3)cc1	KCNQ1 act 23
C=CCS/C(=N\n1cnc2ccccc2c1=O)N(CC)CC	KCNK9 inh -7.6
Cc1ccc(C(=O)N2CCNC(=O)C2CC(=O)Nc2ccccc2)cc1 (stereo not given)	none
CCOC(=O)c1cc(CC)sc1NC(=O)Cc1ccsc1	KCNK3 block -9
O=S(=O)([N-]c1nc2ccccc2nc1-[n+]1ccc(CCCc2ccccc2)cc1)c1cccs1	KCNK9 inh -6.8
CC(O)CNc1nc2ccccc2n1-c1ncnc2sc3c(c12)CCC3 (stereo not given)	Kir21 inh -7.6
O=C(CSCc1cccc(Cl)c1)Nc1ccccc1-c1ccccc1	Kir21 inh -5.71
CCc1nc(Nc2cc(OC)ccc2OC)c2oc3ccccc3c2n1	none
COC(=O)[C@]1(Cc2ccccc2)N[C@H](CN(C)C(=O)c2ccc(C)cc2)[C@@H]2C(=O)N(Cc3ccccc3)C(=O)[C@@H]21	none (no result: KCNQ1 inh, hERG protect, Kir21 inh, KCNQ1 act, KCNK9 inh)
CCOC(=O)c1ccccc1NC(=O)c1cccc([N+](=O)[O-])c1	none
CCCSc1nnc(NC(=O)c2sc3nc(-c4cccs4)ccc3c2N)s1	none
Cc1ccc(S(=O)(=O)N2CCC(C(=O)Nc3ncccc3O)CC2)cc1	none (no result: KCNQ1 inh, hERG protect, Kir21 inh, KCNQ1 act, KCNK9 inh)
CC(=O)c1c(C)[nH]c(C(=O)CN(C)CC(=O)Nc2ccccc2Cl)c1C	none (no result: KCNQ1 inh, hERG protect, Kir21 inh, KCNQ1 act, KCNK9 inh)
Cc1[nH]n2c(=O)cc(C(C)C)nc2c1-c1ccccc1	none
Cc1ccc(N=Nc2ccc(O)c3ncccc23)cc1C	KCNQ1 act 11
Cc1c(C(C)NC(=O)c2cc(COc3cccc4cnccc34)on2)cnn1C (stereo not given)	none
CC(CCc1ccco1)N(C)S(=O)(=O)c1csc(C(N)=O)c1 (stereo not given)	none
Cn1c(=S)c2[nH]c(SCCN3CCCC3)nc2n(C)c1=O	KCNK9 inh -6.89
Fc1cccc(Cl)c1CSc1nnc(CNc2ccccc2)o1	none
Cc1ccc(S(=O)(=O)N2CCC(C(=O)Nc3ccc(N4CCOCC4)cc3)CC2)cc1C	none (no result: KCNQ1 inh, hERG protect, Kir21 inh, KCNQ1 act, KCNK9 inh)
COc1ccc(NC2CCCN(C(=O)CCc3cn[nH]c3)C2)cc1 (stereo not given)	none
Cc1ccc(C2(CCNCc3ccc(N(C)C)cc3)CCOC(C(C)C)C2)cc1 (stereo not given)	Kir21 inh -4.68
O=C(NCC1CCCN1S(=O)(=O)c1ccccc1)c1cccc(Cl)c1 (stereo not given)	none
Cc1ccc(C(=O)C2C(c3ccc(-c4ccccc4[N+](=O)[O-])o3)NC(=O)NC2(O)C(F)(F)F)cc1 (stereo not given)	KCNK9 inh -10.5
O=C(Nc1ccccc1Cl)C1C(c2ccccc2)C1(Cl)Cl (stereo not given)	KCNQ1 inh 6
FC(F)c1nnc2c(Cl)cc(C(F)(F)F)cn12	hERG protect 6.4
O=C(NC(NNc1ccc([N+](=O)[O-])cc1)(C(F)(F)F)C(F)(F)F)c1ccc(F)cc1	KCNQ1 inh 6
CCNC(=O)NC(=O)C(C)OC(=O)CNS(=O)(=O)c1c(Cl)cc(Br)cc1Cl (stereo not given)	none
Oc1c(Br)cc(Cl)cc1C=Nc1ccccc1Br	hERG protect 11, KCNQ1 act 8
O=C(c1ccco1)N(CCC(c1ccccc1)c1ccco1)Cc1ccccc1 (stereo not given)	KCNK9 inh -7.2
CCN(c1ccccc1)S(=O)(=O)c1ccc(NC(=O)c2nc(S(C)(=O)=O)ncc2Cl)cc1	KCNQ1 act 17
CCOP(=O)(OCC)C(NC(=O)Nc1ccccc1)c1ccccc1 (stereo not given)	none
S=c1nn[nH]n1C12CC3CC(CC(C3)C1)C2	hERG protect 13.8, KCNQ1 act 9
O=C(COC(=O)[C@@H]1CC(O)CN1S(=O)(=O)c1ccc(Cl)cc1)NC(=O)NCc1ccccc1 (stereo not given in full)	none
CCC(C)NC(C(=O)Nc1ccc(Cl)c([N+](=O)[O-])c1)c1ccccc1 (stereo not given)	KCNK9 inh -7
CCOC(=O)c1cc(=O)n2nc(-c3ccc(C)cc3)nc2s1	KCNQ1 inh 7
CN1CCN(CC#CCn2c3ccccc3c3ccccc32)CC1	Kir21 inh -7.08
COc1ccc(C)cc1NS(=O)(=O)c1ccc2c(c1)N(C)CCO2	Kir21 inh -5.6
O=C(Nc1ccccc1Cc1ccccc1)c1ccccc1NS(=O)(=O)c1ccc(Cl)s1	KCNQ1 inh 8
Oc1ccccc1Oc1c(F)c(F)nc(N2CCCC2)c1F	none
Cn1c(CNC(=O)c2ccc3c(c2)OCO3)nnc1SCC(=O)Nc1ccc(F)cc1	none
CN(C)CCN[C@H]1CCC2C3CC=C4C[C@@H](O)CC[C@]4(C)C3CC[C@@]21C (stereo not given in full)	none (no result: KCNQ1 inh, hERG protect, Kir21 inh, KCNQ1 act, KCNK9 inh)
COc1ccccc1C(CNC(=O)CCNS(=O)(=O)c1ccc(Br)cc1)N1CCCC1 (stereo not given)	none (no result: KCNQ1 inh, hERG protect, Kir21 inh, KCNQ1 act, KCNK9 inh)
CCC(NC(=O)c1oc2ccccc2c1COC)c1ccc(OC)cc1 (stereo not given)	Kir21 inh -5.7
CCOc1ccccc1C(=O)Nc1ccccc1O	KCNK9 inh -6.7
O=C(c1ccccc1)c1ccc2nc(-c3ccco3)c(-c3ccco3)nc2c1	KCNQ1 inh 9
CCOC(=O)C1=C(C)n2c(s/c(=C/c3cccc([N+](=O)[O-])c3)c2=O)=NC1c1ccc(O)c(OC)c1 (stereo not given)	KCNQ1 inh 6
CCN(CC)S(=O)(=O)c1ccc(/C=C/C(=O)OCC(=O)NCc2cccs2)cc1	none (no result: KCNQ1 inh, hERG protect, Kir21 inh, KCNQ1 act, KCNK9 inh)
Cc1ccc(C(=O)COc2ccc3ccc(=O)oc3c2)cc1	none
COc1ccc(C(=O)Nc2cccc(OC(=O)c3ccc(C)c(C)c3)c2)cc1	KCNQ1 inh 6
O=C(Oc1c(Br)cc(C(=S)N2CCOCC2)cc1Br)c1ccc(Cl)cc1	none
N#CC1=C(N)C(C#N)(C#N)C(c2cccnc2)C2CC(c3ccccc3)CC=C12 (stereo not given)	none
Cc1ccccc1-c1cccc([C@@H]2C[C@H]3CN(Cc4cccnc4)C(=O)[C@]34CCCN24)c1	none
COc1ccc(-n2c(SCC(=O)NC3CC3)nc3ccccc3c2=O)cc1OC	none (no result: KCNQ1 inh, hERG protect, Kir21 inh, KCNQ1 act, KCNK9 inh)
CCc1cccc(NC(=O)CCc2c(C)nn(-c3ccc(N4CCCCC4)nn3)c2C)c1	none
COC(=O)c1cc(NC(=O)CN(c2ccc3c(c2)OCO3)S(C)(=O)=O)ccc1Cl	KCNK9 inh -7.42
Cn1cnc(C(=O)NCc2ccc(CNC(=O)OC(C)(C)C)cc2)c1C(=O)NCc1ccc(CNC(=O)OC(C)(C)C)cc1	none (no result: KCNQ1 inh, hERG protect, Kir21 inh, KCNQ1 act, KCNK9 inh)
Oc1ccc(Cl)cc1-c1cc(-c2cccc(Br)c2)n[nH]1	none
